How the values were obtained:
[1] = biological target: T1, Adenosine receptor A2b (Homo sapiens) (UniProt P29275); assay: Antagonist activity at human adenosine A2B receptor expressed in CHO cells assessed as inhibition of NECA-stimulated cyclic AMP production by scintillation counting analysis in presence of [3H]-cyclic AMP; assay type: cell-based; parameters: inhibition: concentration or dose not given beside the values; details: for inhibition: concentration not given here
T1 sequence (whole entry): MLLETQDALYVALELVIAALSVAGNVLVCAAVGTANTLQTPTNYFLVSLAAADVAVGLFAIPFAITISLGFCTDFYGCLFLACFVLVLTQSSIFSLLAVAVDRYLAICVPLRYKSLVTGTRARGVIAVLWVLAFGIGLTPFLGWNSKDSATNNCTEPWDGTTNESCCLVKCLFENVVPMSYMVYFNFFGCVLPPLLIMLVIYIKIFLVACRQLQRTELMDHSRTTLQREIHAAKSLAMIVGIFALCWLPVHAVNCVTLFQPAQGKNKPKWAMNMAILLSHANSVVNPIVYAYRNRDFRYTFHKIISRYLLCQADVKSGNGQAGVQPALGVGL
Procedure, shortened: (§1)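 Preincubated at 37 °C. A2B: antagonism of NECA (100 nM)-stimulated cAMP. A3: forskolin 1 µM plus Cl-IB-MECA (100 nM). Stopped with cold 6% TCA, then ether-extracted. cAMP measured by competition protein binding with [3H]cAMP. KB derived by modified Cheng-Prusoff (Leff and Dougall), mean ± SEM.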

[2] = biological target: T2, Adenosine receptor A3 (Homo sapiens) (UniProt P0DMS8); assay: Antagonist activity at human adenosine A3 receptor expressed in CHO cells assessed as inhibition of Cl-IB-MECA-mediated suppression of forskolin-induced cyclic-AMP accumulation by scintillation counting analysis in presence of [3H]-cyclic AMP; assay type: cell-based; procedure, shortened: as §1
T2 sequence (whole entry): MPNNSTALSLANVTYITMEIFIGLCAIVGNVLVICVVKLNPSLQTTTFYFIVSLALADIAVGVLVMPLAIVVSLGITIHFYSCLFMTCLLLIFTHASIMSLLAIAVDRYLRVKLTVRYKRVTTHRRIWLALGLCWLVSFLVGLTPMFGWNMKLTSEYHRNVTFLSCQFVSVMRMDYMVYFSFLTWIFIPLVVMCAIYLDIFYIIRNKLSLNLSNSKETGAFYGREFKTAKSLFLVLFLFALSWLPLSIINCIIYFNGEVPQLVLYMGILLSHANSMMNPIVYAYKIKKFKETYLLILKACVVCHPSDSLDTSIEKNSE

Adenosine receptor A1 = biological target: T3, Adenosine receptor A1 (Homo sapiens, UniProt P30542); assay: (§2) Displacement of [3H]-DPCPX from human adenosine A1 receptor expressed in CHO cell membranes after 120 mins by scintillation counting analysis
T3 sequence (P30542 whole entry): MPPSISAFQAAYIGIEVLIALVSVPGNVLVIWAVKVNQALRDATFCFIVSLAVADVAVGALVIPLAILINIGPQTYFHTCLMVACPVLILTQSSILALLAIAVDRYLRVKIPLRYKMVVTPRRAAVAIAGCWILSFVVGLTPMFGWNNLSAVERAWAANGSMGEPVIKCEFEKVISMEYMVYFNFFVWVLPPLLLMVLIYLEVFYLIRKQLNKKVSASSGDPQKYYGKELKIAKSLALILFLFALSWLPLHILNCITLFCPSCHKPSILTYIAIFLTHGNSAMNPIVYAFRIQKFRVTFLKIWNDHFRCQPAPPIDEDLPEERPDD
Procedure, shortened: (§3)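 Membranes from transfected CHO cells in 50 mM Tris HCl pH 7.4 at 50 µg protein/assay, pretreated with adenosine deaminase 2 IU/ml. [3H]DPCPX 1 nM against 6-8 antagonist concentrations, 120 min at 25 °C. Non-specific binding defined with 1 µM DPCPX. GF/B filtration, then scintillation counting. Ki by Cheng-Prusoff, n=3-6, mean ± SEM.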

[3] = biological target: T4, Adenosine receptor A1 (Homo sapiens) (UniProt P30542); assay: as §2; parameters: concentration or dose not given beside the values; procedure, shortened: as §3
T4 sequence (whole entry): T3 sequence (P30542 whole entry)

Adenosine receptor A2a = Adenosine receptor A2a (Homo sapiens, UniProt P29274); assay: Displacement of [3H]-ZM241385 from human adenosine A2A receptor expressed in CHO cell membranes after 60 mins by scintillation counting analysis
Adenosine receptor A2a, sequence (P29274 whole entry): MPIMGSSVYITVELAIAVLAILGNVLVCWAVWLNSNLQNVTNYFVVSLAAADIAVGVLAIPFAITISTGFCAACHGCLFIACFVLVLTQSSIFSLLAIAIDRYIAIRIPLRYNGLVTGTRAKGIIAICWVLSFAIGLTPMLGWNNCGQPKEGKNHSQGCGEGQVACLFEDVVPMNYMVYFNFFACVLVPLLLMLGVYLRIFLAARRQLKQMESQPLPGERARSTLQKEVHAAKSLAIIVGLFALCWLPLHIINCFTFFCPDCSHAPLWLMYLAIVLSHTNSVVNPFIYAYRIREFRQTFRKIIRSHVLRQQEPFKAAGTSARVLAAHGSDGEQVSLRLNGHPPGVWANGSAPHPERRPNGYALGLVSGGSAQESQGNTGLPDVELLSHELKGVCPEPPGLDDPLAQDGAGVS
Procedure, shortened: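 Membranes from transfected CHO cells in 50 mM Tris HCl, 10 mM MgCl2, pH 7.4, at 50 µg protein/assay. [3H]ZM241385 2 nM with 6-8 competitor concentrations, 60 min at 4 °C. Non-specific binding defined with 1 µM ZM241385. Filtered on GF/B, bound radioactivity counted. Ki via Cheng-Prusoff, n=3-6, mean ± SEM.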

Adenosine receptor A3 = biological target: T5, Adenosine receptor A3 (Homo sapiens, UniProt P0DMS8); assay: (§4) Displacement of [3H]-MRE3008F20 from human adenosine A3 receptor expressed in CHO cell membranes after 120 mins by scintillation counting analysis
T5 sequence (P0DMS8 whole entry): T2 sequence (whole entry)
Procedure, shortened: (§5)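 Membranes from transfected CHO cells in 50 mM Tris HCl, 10 mM MgCl2, 1 mM EDTA, pH 7.4, at 50 µg protein/assay. [3H]MRE3008F20 1 nM with 6-8 ligand concentrations, 120 min at 4 °C. Non-specific binding defined with 1 µM MRE3008F20. GF/B filtration, then scintillation counting. Ki by Cheng-Prusoff, n=3-6, mean ± SEM.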

[4] = biological target: T2, Adenosine receptor A3 (Homo sapiens); assay: as §4; procedure, shortened: as §5

Compound	Kb [1] [nM]	inhibition [1] [%]	Kb [2] [nM]	Ki (Adenosine receptor A1) [nM]	inhibition [3] [%]	Ki (Adenosine receptor A2a) [nM]	inhibition (Adenosine receptor A2a) [%]	Ki (Adenosine receptor A3) [nM]	inhibition ([2]; concentration not given here) [%]	inhibition [4] [%]
Cn1cc2c(nc(N=C(Nc3ccc(Cl)cc3)Nc3ccc(Cl)cc3)n3nc(-c4ccco4)nc23)n1	> 1000	2	63	> 1000	8	> 1000	11	71		
Cn1cc2c(nc(N=C(Nc3ccc(C#N)cc3)Nc3ccc(C#N)cc3)n3nc(-c4ccco4)nc23)n1	> 1000	1	33	> 1000	1	> 1000	1	30		
CC(C)NC(=Nc1nc2nn(C)cc2c2nc(-c3ccco3)nn12)NC(C)C	> 1000	3	36	> 1000	4	> 1000	1	33		
Cn1cc2c(nc(N=C(Nc3ccc([N+](=O)[O-])cc3)Nc3ccc([N+](=O)[O-])cc3)n3nc(-c4ccco4)nc23)n1	> 1000	1	13	> 1000	1	> 1000	1	18		
Cn1cc2c(nc(N=C(NC3CCCCC3)NC3CCCCC3)n3nc(-c4ccco4)nc23)n1	> 1000	4	32	> 1000	25	> 1000	3	29		
Cn1cc2c(nc(N=C(Nc3ccccc3)Nc3ccccc3)n3nc(-c4ccco4)nc23)n1	> 1000	1	67	> 1000	10	> 1000	2	79		
COc1ccc(NC(=Nc2nc3nn(C)cc3c3nc(-c4ccco4)nn23)Nc2ccc(OC)cc2)cc1	> 1000	4	42	> 1000	7	> 1000	1	42		

Second part, the compound after the results:

Kb [1] [nM]	inhibition [1] [%]	Kb [2] [nM]	Ki (Adenosine receptor A1) [nM]	inhibition [3] [%]	Ki (Adenosine receptor A2a) [nM]	inhibition (Adenosine receptor A2a) [%]	Ki (Adenosine receptor A3) [nM]	inhibition ([2]; concentration not given here) [%]	inhibition [4] [%]	Compound
> 1000	2	537	> 1000	3	> 1000	1	520			Cn1cc2c(nc(N=C(Nc3cccc(C(F)(F)F)c3)Nc3cccc(C(F)(F)F)c3)n3nc(-c4ccco4)nc23)n1
> 1000	1	141	> 1000	1	> 1000	18	155			COc1cccc(NC(=Nc2nc3nn(C)cc3c3nc(-c4ccco4)nn23)Nc2cccc(OC)c2)c1
> 1000	1	74	> 1000	17	> 1000	1	89			Cn1cc2c(nc(N=C(Nc3cccc(Cl)c3)Nc3cccc(Cl)c3)n3nc(-c4ccco4)nc23)n1
> 1000	1	> 1000	> 1000	22	> 1000	3	> 1000	3	19	CCN/C(=N\c1nc2nn(C)cc2c2nc(-c3ccco3)nn12)NCCCN(C)C
> 1000	1	362	> 1000	1	> 1000	10	345			Cn1cc2c(nc(N=C(Nc3ccc(Br)cc3)Nc3ccc(Br)cc3)n3nc(-c4ccco4)nc23)n1
> 1000	1	129	> 1000	1	> 1000	16	122			Cn1cc2c(nc(N=C(Nc3ccc(F)cc3)Nc3ccc(F)cc3)n3nc(-c4ccco4)nc23)n1
> 1000	3	57	> 1000	6	> 1000	1	63			Cc1ccc(NC(=Nc2nc3nn(C)cc3c3nc(-c4ccco4)nn23)Nc2ccc(C)cc2)cc1
